We go through six molecules from ChEMBL document CHEMBL1131232, “New azole antifungals. 3. Synthesis and antifungal activity of 3-substituted-4(3H)-quinazolinones” (J Med Chem, 1998).

Molecules are shown by their SMILES. Converted amounts (≈) assume the structure as drawn.

In series [1] the test system is Mus musculus. In words: In vivo antifungal activity against murine candidosis model after peroral administration with 0.5 mg/kg at various time intervals. (percent protection for 100% mortality with fluconazole-treated group.). It is filed as functional. To be noted: route oral. The essentials:
(§1)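 Groups of 10 male mice were infected iv with 0.2 mL of C. albicans at 2 to 8×10^7 cfu/mL. Drug was given orally as a suspension in 1% Tween + 0.2% carboxymethylcellulose at 1, 4 and 24 h post-infection; controls got vehicle only. Survival was scored on days 3, 5, 7 and 9. Read-out was % survival on the day all untreated controls died, or on the day all mice given fluconazole at the same dose died.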

Series [2] relates to Mus musculus. In words: (§2) In vivo antifungal activity against murine candidosis model after peroral administration with 0.5 mg/kg at various time intervals. (percent protection for 100% mortality with untreated group). It is filed as functional. Conditions: route oral. The essentials:
as §1

A short description of series [3]: In vitro for antifungal activity against 10 yeasts. In kind it is functional. In outline: (§3)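 Agar dilution on Kimmig's agar with 0.5% glycerol, using ATCC strains or clinical isolates. Drug stocks were 800 μg/mL in 50% ethanol, tested as 2-fold dilutions from 80 to 0.03 μg/mL. Inocula were 10⁵ cfu/mL. […] Geometric means took >80 as 160 and ≤0.03 as 0.03.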
Series [4] in a line: In vitro antifungal activity against 6 filamentous fungi. It is filed as functional. In outline:
as §3

The subject of series [5] is Candida albicans. The experiment in a line: In vivo antifungal activity against murine candidosis model after peroral administration with 1 mg/kg at various time intervals. (percent protection for 100% mortality with fluconazole-treated group.). In kind it is functional. Conditions: route oral. The essentials: as §1
Series [6] is described as follows: Half-life in rats after iv administration. Conditions: rat, in vivo. It is filed as ADME, organism-based.
Series [7] concerns Candida albicans. The experiment in a line: In vivo antifungal activity against murine candidosis model after peroral administration with 1 mg/kg at various time intervals. (percent protection for 100% mortality with untreated group). To be noted: route oral. It is filed as functional. In outline:
as §1

Series [8] relates to Mus musculus. The experiment in a line: In vivo antifungal activity against murine candidosis model after peroral administration with 0.5 mg/Kg at various time intervals. (percent protection for 100% mortality with untreated group). In kind it is functional. The essentials:
as §1

Series [9] deals with Candida albicans. In words: The compound was tested in vitro for antifungal activity against Candida albicans. It is filed as functional. In outline: as §3
Series [10] deals with Mus musculus. In words: In vivo antifungal activity against murine candidosis model after peroral administration with 0.5 mg/Kg at various time intervals. (percent protection for 100% mortality with fluconazole-treated group.). In kind it is functional. The essentials: as §1
Series [11] has as its system Mus musculus. In words: In vivo antifungal activity against murine candidosis model after peroral administration with 1 mg/Kg at various time intervals. (percent protection for 100% mortality with untreated group). It is filed as functional. The essentials:
as §1

In series [12] the test system is Mus musculus. In words: The compound was tested in vivo for anti-candida activity in mice model 1(dose: 0.5 mg/kg, untreated group). In kind it is functional.
Series [13] has as its system Rattus norvegicus. In words: In vivo activity against disseminated aspergillosis (liver) in immunocompromized rat model at a dose of 5 mg/kg, bid, po. It is filed as functional. In outline: (§4)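 Male Sprague–Dawley rats, 10 per group, were immunosuppressed with dexamethasone 21-acetate 1 mg/kg/day po from 4 days before iv infection. Oral dosing in 1% Tween 80 + 0.2% CMC was given 1 and 8 h post-infection, then bid for 6 more days. Vehicle controls were dosed po bid. On day 7, liver homogenate was plated on Sabouraud agar (37 °C, 7 days) and log cfu/g recorded.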

Series [14] relates to Rattus norvegicus. In words: In vivo activity against disseminated aspergillosis (liver) in immunocompromized rat model at a dose of 50 mg/kg, bid, po. It is filed as functional. The essentials:
as §4

The subject of series [15] is Oryctolagus cuniculus. The experiment in a line: In vivo antifungal activity against systemic candidosis in rabbit lung at a dose of 2.5 mg/kg, qd, po. In kind it is functional. In outline:
(§5)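 Male New Zealand rabbits, 10 per group, were infected iv with C. albicans at 1.2×10^7 cfu/kg. Oral dosing in 1% Tween 80 + 0.2% CMC began 4 h post-infection and continued qd for 6 more days; controls received vehicle. On day 7, kidney and lung homogenates in saline (1 mL/g) were plated on Sabouraud agar (37 °C, 7 days); read-out was log cfu/g wet tissue.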

In series [16] the test system is Oryctolagus cuniculus. In words: In vivo antifungal activity against systemic candidosis in rabbit lung at a dose of 0.5 mg/kg, qd, po. In kind it is functional. In outline:
as §5

Series [17] concerns Mus musculus. In words: The compound was tested in vivo for anti-candida activity in mice model 1 (dose :0.5 mg/kg,fluconazole-treated group). It is filed as functional.
For series [18], the system named is Oryctolagus cuniculus. The experiment in a line: In vivo antifungal activity against systemic candidosis in rabbit kidney at a dose of 2.5 mg/kg, qd, po. It is filed as functional. The essentials: as §5
For series [19], the system named is Oryctolagus cuniculus. The experiment in a line: In vivo antifungal activity against systemic candidosis in rabbit lung at a dose of 12.5 mg/kg, qd, po. In kind it is functional. In outline:
(§6)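 Groups of 10 male New Zealand rabbits were infected iv with C. albicans (1.2×10^7 cfu/kg). Drug was given orally as a suspension in 1% Tween 80 + 0.2% carboxymethylcellulose 4 h post-infection, then qd for 6 more days; controls got vehicle. On day 7, kidney or lung was homogenized in saline and plated on Sabouraud agar (37 °C, 7 days). Read-out was log cfu/g wet tissue.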

The test system of series [20] is Candida albicans. The series is described as §2. It is filed as functional. Conditions: route oral. In outline: as §1
In series [21] the test system is Oryctolagus cuniculus. The experiment in a line: In vivo antifungal activity against systemic candidosis in rabbit kidney at a dose of 12.5 mg/kg, qd, po. In kind it is functional. In outline:
as §6

In series [22] the test system is Rattus norvegicus. In words: In vivo activity against disseminated aspergillosis (liver) in immunocompromized rat model at a dose of 25 mg/kg, bid, po. In kind it is functional. The essentials:
as §4

For series [23], the system named is Mus musculus. In words: The compound was tested in vivo for anti-candida activity in mice model 2(dose: 5 mg/kg, untreated group). It is filed as functional.
The subject of series [24] is Mus musculus. In words: The compound was tested in vivo for anti-candida activity in mice model 2(dose :5 mg/kg,fluconazole-treated group). In kind it is functional.
The test system of series [25] is Oryctolagus cuniculus. The experiment in a line: In vivo antifungal activity against systemic candidosis in rabbit kidney at a dose of 0.5 mg/kg, qd, po. It is filed as functional. The essentials: as §5
Series [26] has as its system Rattus norvegicus. The experiment in a line: In vivo activity against disseminated aspergillosis (liver) in immunocompromized rat model at a dose of 1 mg/kg, bid, po. It is filed as functional. The essentials: as §4
Series [27] concerns Candida albicans. The experiment in a line: Tested in vivo for anti-candida activity in mice model 1 (dose: 0.5 mg/kg, untreated group). It is filed as functional.
For series [28], the system named is Candida albicans. In words: Tested in vivo for anti-candida activity in mice model 1 (dose:0.5 mg/kg, fluconazole-treated group). It is filed as functional.
Series [29] has as its system Mus musculus. The experiment in a line: The compound was tested in vivo for anti-candida activity in mice model 1(dose: 1 mg/kg,fluconazole-treated group). It is filed as functional.
Series [30] has as its system Mus musculus. In words: The compound was tested in vivo for anti-candida activity in mice model 1(dose: 1 mg/kg, untreated group). In kind it is functional.

Regarding `CCC(CC)n1ncn(-c2ccc(N3CCN(c4ccc5c(=O)n([C@H](C)[C@](O)(Cn6cncn6)c6ccc(F)cc6F)cnc5c4)CC3)cc2)c1=O`, the values for the Protection in the series with Mus musculus [1] and with Mus musculus [2] were 0% and 20%, respectively. Moreover, the MIC in [3] (read-out: MIC) was 2.3 µg/mL (≈ 3.24 µM); in series [4] (read-out: MIC), more than 80 µg/mL.
As to `C[C@@H](n1cnc2cc(F)ccc2c1=O)[C@](O)(Cn1cncn1)c1ccc(F)cc1F`, the Protection with Candida albicans [5], in the series with Candida albicans [7] and in the series with Mus musculus [8] was 0% throughout. Also, in series [6], the half-life is 1.4 h. Moreover, the MIC in series [3] (read-out: MIC) was 0.9 µg/mL (≈ 2.17 µM); in series [4] (read-out: MIC), 2.5 µg/mL (≈ 6.02 µM); against Candida albicans [9], less than 0.03 µg/mL.
As for `C[C@@H](n1cnc2cc(Br)ccc2c1=O)[C@](O)(Cn1cncn1)c1ccc(F)cc1F`, the Protection with Candida albicans [5] is on record as 0%; in the series with Mus musculus [10] it was 0%; in the series on Candida albicans [7], 30%. Moreover, the MIC is 0.4 µg/mL (≈ 0.84 µM) in series [3] (read-out: MIC), 0.8 µg/mL (≈ 1.68 µM) in [4] (read-out: MIC) and less than 0.03 µg/mL in the series on Candida albicans [9].
As for `C[C@@H](n1cnc2cc(N(C)C)ccc2c1=O)[C@](O)(Cn1cncn1)c1ccc(F)cc1F`, the Protection in the series with Candida albicans [5] and in the series with Mus musculus [11] was 0% throughout. Moreover, the results for the MIC in series [3] (read-out: MIC) and in series [4] (read-out: MIC) were 1.3 µg/mL (≈ 2.95 µM) and 71 µg/mL (≈ 161 µM), respectively.
Take `C[C@@H](n1cnc2cc(Cl)ccc2c1=O)[C@](O)(Cn1cncn1)c1ccc(F)cc1F` (stereo in doubt; 20) [ALBACONAZOLE]: the Protection with Mus musculus [12] is reported as 0%; in the series on Candida albicans [5], 0%; in the series on Mus musculus [17], 0%; in the series on Candida albicans [20] it was 0%; with Mus musculus [23], 90%; with Candida albicans [7] it was 0%. This molecule came in with a Protection in the series on Mus musculus [24] of 0%. The Log cfu/g in the series on Rattus norvegicus [13] was found to be 1.22; with Rattus norvegicus [14] it was 0; in the series on Oryctolagus cuniculus [15] it was 0.12; in the series with Oryctolagus cuniculus [16], 0.39; in the series on Oryctolagus cuniculus [18], 0.3; in the series on Oryctolagus cuniculus [19], 0. The Log cfu/g in the series with Oryctolagus cuniculus [21] stood at 0.35; in the series with Rattus norvegicus [22], 0.48; with Oryctolagus cuniculus [25], 0.68; in the series with Rattus norvegicus [26], 1.59. This molecule had a half-life in series [6] of 2.9 h. The results for the MIC (in series [3]; in series [4]; with Candida albicans [9]) were 0.3 µg/mL (≈ 0.695 µM), 0.7 µg/mL (≈ 1.62 µM) and less than 0.03 µg/mL, respectively.
Consider `C[C@@H](c1ncncc1F)[C@](O)(Cn1cncn1)c1ccc(F)cc1F` [VORICONAZOLE], for which the Protection in the series with Candida albicans [27] turned out to be 0%; in the series with Candida albicans [28] it was 0%; in the series on Mus musculus [29] it was 0%; in the series on Mus musculus [30], 20%. Further, the MIC in series [3] (read-out: MIC) stood at 0.6 µg/mL (≈ 1.72 µM); in series [4] (read-out: MIC), 0.5 µg/mL (≈ 1.43 µM).

As a reminder, the MIC is the lowest concentration that inhibits growth of the organism. Usually half-life stands for the time in which the quantity being followed falls by half. The low end stands for rapid decline, the high end for slow decline.
